In data set [1] the target is Cannabinoid receptor 1 (Homo sapiens, UniProt P21554). The experiment in a line: biochemical. In kind it is cell-based, HEK293.
The species named for data set [2] is Homo sapiens. Nature of the data set: Selectivity ratio of Ki for human CB1 receptor to Ki for human CB2 receptor.
For data set [3], the target named is T1, Cannabinoid receptor 2 (Homo sapiens, UniProt P34972). Nature of the data set: Displacement of [3H]CP-55940 from human CB2 receptor expressed in HEK cells. In kind it is cell-based, HEK293. Background: Displacement assays read how much labelled ligand stays bound in the presence of the test substance.
T1 sequence (P34972 whole entry): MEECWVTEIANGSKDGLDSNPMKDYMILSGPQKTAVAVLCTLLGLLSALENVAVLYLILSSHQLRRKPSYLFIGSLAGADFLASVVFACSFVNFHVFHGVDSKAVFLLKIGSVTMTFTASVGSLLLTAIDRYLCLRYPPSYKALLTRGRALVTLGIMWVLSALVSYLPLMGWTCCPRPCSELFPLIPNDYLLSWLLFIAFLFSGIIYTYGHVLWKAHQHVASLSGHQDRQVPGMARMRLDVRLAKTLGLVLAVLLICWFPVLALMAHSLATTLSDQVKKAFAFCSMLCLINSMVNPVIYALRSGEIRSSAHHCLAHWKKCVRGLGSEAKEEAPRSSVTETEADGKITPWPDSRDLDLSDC
For data set [4], the system named is Mus musculus. Nature of the data set: Antinociceptive activity in mouse hind paw assessed as inhibition of formalin-induced nociceptive behavior at 1 mg/kg, ip administered 15 mins prior to formalin challenge. In kind it is functional, organism-based. Also on record: dose 1 mg/kg. In a few lines:
(§1)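 Mice received ip compound in 20% DMSO in 0.9% NaCl, groups of 8-10, one treatment per animal. Formalin (1.25% in saline, 30 μL) was injected into the dorsal hind paw 15 min later. A blinded observer timed lifting, favoring, licking, shaking and flinching over 0-10 min (early phase) and 20-60 min (late phase). Mean ± SEM; ANOVA with Dunnett's test.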

In data set [5] the test system is Mus musculus. Nature of the data set: Antinociceptive activity in mouse hind paw assessed as inhibition of formalin-induced nociceptive behavior at 1 to 3 mg/kg, ip administered 15 mins prior to formalin challenge. In kind it is functional, organism-based. In a few lines: as §1
Data set [6] addresses T1, Cannabinoid receptor 2. The experiment in a line: Antagonist activity at human CB2 receptor expressed in CHO cells assessed as inhibition of forskolin-stimulated cAMP level up to 20 uM by [35S]GTPgammaS binding assay. In kind it is functional, cell-based. In a few lines: (§2)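 CHO cells stably carrying human CB2 (DMEM/F12 with 10% FBS and G418 400 μg/mL, 37 °C, 5% CO2); membranes scraped and pelleted. [35S]GTPγS 0.1 nM with GDP 30 μM, 50 μg membrane protein, in Tris/NaCl/BSA buffer with 5 mM MgCl2, 1 mM DTT and 1 mM EDTA; 60 min at 30 °C. Nonspecific binding with 30 μM GTPγS. Filtration, then scintillation counting.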

Data set [7] addresses T1, Cannabinoid receptor 2. The experiment in a line: Antagonist activity at human CB2 receptor expressed in CHO cells assessed as inhibition of forskolin-stimulated cAMP level at < 100 uM by [35S]GTPgammaS binding assay. In kind it is functional, cell-based. On the technique in general: cAMP levels reflect the balance of adenylyl cyclase and phosphodiesterase activity.
The target in data set [8] is T1, Cannabinoid receptor 2. The experiment in a line: Antagonist activity at human CB2 receptor expressed in CHO cells assessed as inhibition of forskolin-stimulated cAMP level by [35S]GTPgammaS binding assay. In kind it is functional, cell-based. A digest of the protocol:
as §2

The target of data set [9] is CYP3A4 (Homo sapiens, UniProt P08684). The experiment in a line: Inhibition of CYP3A4 after 1 hr assessed as residual activity. In kind it is ADME. The settings on record: read-out: Activity.
Sequence of CYP3A4 (P08684 whole entry): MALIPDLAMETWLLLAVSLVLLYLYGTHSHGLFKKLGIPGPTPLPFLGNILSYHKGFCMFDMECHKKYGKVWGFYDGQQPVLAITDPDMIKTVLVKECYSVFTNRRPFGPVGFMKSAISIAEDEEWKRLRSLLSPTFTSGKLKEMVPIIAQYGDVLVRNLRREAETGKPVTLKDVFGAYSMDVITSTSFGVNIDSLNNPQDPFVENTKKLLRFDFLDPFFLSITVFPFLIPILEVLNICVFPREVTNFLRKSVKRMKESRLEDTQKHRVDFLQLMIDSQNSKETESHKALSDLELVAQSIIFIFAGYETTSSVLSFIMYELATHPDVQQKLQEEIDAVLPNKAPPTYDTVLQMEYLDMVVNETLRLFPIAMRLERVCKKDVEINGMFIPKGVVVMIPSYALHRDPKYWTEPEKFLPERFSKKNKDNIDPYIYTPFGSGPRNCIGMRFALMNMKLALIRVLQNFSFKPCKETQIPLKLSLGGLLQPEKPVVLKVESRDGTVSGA
In data set [10] the test system is Mus musculus. The experiment in a line: Antinociceptive activity in mouse hind paw assessed as inhibition of formalin-induced nociceptive behavior at 1 to 3 mg/kg, ip administered 15 mins prior to formalin challenge in presence of CB2 selective agonist JWH133. In kind it is functional, organism-based. In a few lines:
as §1

Data set [11] deals with Mus musculus. The experiment in a line: Antinociceptive activity in mouse hind paw assessed as inhibition of formalin-induced nociceptive behavior at 3 mg/kg, ip administered 15 mins prior to formalin challenge. In kind it is functional, organism-based. Also on record: dose 3 mg/kg. In a few lines:
as §1

Active and inactive are the calls of the source. The rule behind the calls is not given here.

Sequence of Cannabinoid receptor 1 (P21554 whole entry): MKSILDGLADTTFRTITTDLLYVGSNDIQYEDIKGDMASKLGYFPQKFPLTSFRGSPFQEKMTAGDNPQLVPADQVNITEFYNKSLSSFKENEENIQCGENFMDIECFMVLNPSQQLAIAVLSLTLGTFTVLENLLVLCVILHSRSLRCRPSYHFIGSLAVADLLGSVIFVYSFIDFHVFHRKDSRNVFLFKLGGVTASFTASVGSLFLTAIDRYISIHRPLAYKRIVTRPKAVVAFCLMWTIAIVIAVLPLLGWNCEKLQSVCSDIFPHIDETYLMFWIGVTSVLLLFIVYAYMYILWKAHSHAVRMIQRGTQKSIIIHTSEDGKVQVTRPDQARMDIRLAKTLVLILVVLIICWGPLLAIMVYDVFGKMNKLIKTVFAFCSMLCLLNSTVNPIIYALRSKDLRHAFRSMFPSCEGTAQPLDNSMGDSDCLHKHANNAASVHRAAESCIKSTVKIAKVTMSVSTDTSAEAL

Regarding `CCCCCn1cc(C(=O)NC23CC4CC(CC(C4)C2)C3)c(=O)c2cc(-c3ccc(Cl)s3)ccc21`, the figures for the inhibition constant Ki in data set [1] and in data set [3] were more than 10 µM and 0.0448 µM, respectively. Moreover, in [2], the Selectivity Index was more than 223.
On to `CCCCCn1cc(C(=O)NC23CC4CC(CC(C4)C2)C3)c(=O)c2cc(-c3c(C)noc3C)ccc21`, for which the inhibitory constant (Ki) in data set [1] is more than 10 µM; in [3] it was 0.126 µM. Also, the Selectivity Index in [2] is more than 80.
In the case of `COc1ccc(C(=O)c2c(C)n(CCN3CCOCC3)c3cc(I)ccc23)cc1`, in [4], the Activity result was “inactive”.
As for `CCCCCn1cc(C(=O)NC23CC4CC(CC(C4)C2)C3)c(=O)c2cc(C3=CCCCC3)ccc21`, the inhibition constant (Ki) in [1] was more than 10 µM; in [3], 0.0083 µM. Moreover, the Selectivity Index in [2] was more than 1200.
Consider `CCCCCn1cc(C(=O)N[C@H]2C(C)(C)[C@H]3CC[C@]2(C)C3)c(=O)c2cc(Br)ccc21`, for which the Ki in data set [1] stood at 0.0028 µM; in [3] it was 0.005 µM. Besides, the Selectivity Index in data set [2] was found to be 0.6.
For `CCCCCn1cc(C(=O)NC23CC4CC(CC(C4)C2)C3)c(=O)c2cc(CC)ccc21`, the Ki came to 0.9 µM in data set [1] and 0.0169 µM in data set [3]. Further, in data set [2], the Selectivity Index came out at 53.
As for `C=CCn1cc(C(=O)NC23CC4CC(CC(C4)C2)C3)c(=O)c2cc(-c3ccco3)ccc21`, the inhibition constant (Ki) was more than 10 µM in data set [1] and 0.059 µM in [3]. In data set [2], the Selectivity Index was more than 169.
As to `CCCCCn1cc(C(=O)NC23CC4CC(CC(C4)C2)C3)c(=O)c2cc(-n3ccnc3)ccc21`, the figures for the Ki in [1] and in data set [3] were more than 10 µM and 0.008 µM, respectively. For the same molecule, the Selectivity Index in data set [2] was more than 1250.
In the case of `CCCCCn1cc(C(=O)NC23CC4CC(CC(C4)C2)C3)c(=O)c2cc(-c3ccc(OC)nc3)ccc21`, the results for the Ki in data set [1] and in data set [3] were more than 10 µM and 0.0593 µM, respectively. In addition, the Selectivity Index in [2] was more than 169.
Take `CCCCCn1cc(C(=O)NC23CC4CC(CC(C4)C2)C3)c(=O)c2cc(-c3cnn(CC(C)C)c3)ccc21`: the inhibitory constant (Ki) was 0.246 µM in data set [1] and 0.051 µM in data set [3]. Moreover, the Selectivity Index in data set [2] worked out at 5.
With `CCCCCn1cc(C(=O)NC23CC4CC(CC(C4)C2)C3)c(=O)c2cc(-c3ccc(C#N)cc3)ccc21`, the Ki in data set [1] was more than 10 µM; in data set [3], 0.0419 µM. Besides, the Selectivity Index in [2] is more than 239. The Activity entry in data set [5] is “Active”.
In the case of `CCCCCn1cc(C(=O)NC23CC4CC(CC(C4)C2)C3)c(=O)c2cc(/C=C/c3ccccc3)ccc21`, the inhibition constant (Ki) in [1] was more than 10 µM; in [3], 0.0654 µM. The Selectivity Index in [2] is more than 153.
On to `C#Cc1ccc2c(c1)c(=O)c(C(=O)NC13CC4CC(CC(C4)C1)C3)cn2CCCCC`, for which the Ki in data set [1] is more than 10 µM; in [3], 0.0088 µM. The Selectivity Index in [2] was more than 1140.
As to `CCCCCn1cc(C(=O)NN2CCCCC2)c(=O)c2cc(Br)ccc21`, the inhibitory constant (Ki) worked out at 1.9 µM in data set [1] and 0.4 µM in data set [3]. In data set [2], the Selectivity Index came out at 5.
In the same order, the values of `CCCCCn1cc(C(=O)NC23CC4CC(CC(C4)C2)C3)c(=O)c2cc([S+]([O-])c3ccccc3)ccc21` (centres undefined) are 0.46 µM, 0.0732 µM and 6.
`CCCCCn1cc(C(=O)NC23CC4CC(CC(C4)C2)C3)c(=O)c2cc(-c3ccco3)ccc21`: the Ki in [1] is more than 10 µM; in data set [3], 0.0007 µM. Moreover, in data set [6], the Activity entry was “inactive”. Besides, the Emax in [7] worked out at 13.9%. The Activity entry in [8] and in data set [5] was “Active” each time. The Selectivity Index in data set [2] was more than 14300. Further, in [9], the activity at 1 h amounted to 4%.
`CCCCCn1cc(C(=O)NC23CC4CC(CC(C4)C2)C3)c(=O)c2cc(C3CCCCC3)ccc21`: the Activity result in data set [10] is “Active”. For the same molecule, the inhibition constant Ki in [1] was more than 10 µM; in [3], 0.0073 µM. Further, in [2], the Selectivity Index is more than 1370. Moreover, in data set [5], the Activity result was “inactive”.
As to `CCCCCn1cc(C(=O)NC23CC4CC(CC(C4)C2)C3)c(=O)c2cc(-c3ccc(F)cc3F)ccc21`, the results for the inhibition constant (Ki) in [1] and in [3] were more than 10 µM and 0.016 µM, respectively. Besides, the Selectivity Index in data set [2] is more than 625.
In the same order, the values of `CCCCCn1cc(C(=O)NC23CC4CC(CC(C4)C2)C3)c(=O)c2cc(I)ccc21` are 2.08 µM, 0.0206 µM and 101.
For `CCCCCn1cc(C(=O)NC23CC4CC(CC(C4)C2)C3)c(=O)c2cc(/C=C/C(C)(C)C)ccc21`, the Ki in data set [1] was more than 10 µM; in [3] it was 0.0716 µM. Further, the Selectivity Index in data set [2] was more than 140.
`CCCCCn1cc(C(=O)NC23CC4CC(CC(C4)C2)C3)c(=O)c2cc(C#Cc3ccccc3)ccc21`: the inhibition constant Ki is more than 10 µM in data set [1] and 0.343 µM in data set [3]. Besides, the Selectivity Index in [2] is more than 29.
In the same order, the values of `CCCCCn1cc(C(=O)NC23CC4CC(CC(C4)C2)C3)c(=O)c2cc(-c3ccc(Cl)cc3)ccc21` are more than 10 µM, 0.011 µM and more than 909.
For `CCCCCn1cc(C(=O)NC2CCCCC2)c(=O)c2cc(Br)ccc21` the same measures were 1.7 µM, 0.9 µM and 2.
Turning to `CCCCCn1cc(C(=O)NC23CC4CC(CC(C4)C2)C3)c(=O)c2cc(CCc3ccccc3)ccc21`, in [11], the Activity result is “inactive”. The inhibition constant Ki in data set [1] was more than 10 µM; in data set [3] it was 0.0566 µM. Moreover, the Selectivity Index in data set [2] was more than 177.
On to `CCCCCn1cc(C(=O)NC23CC4CC(CC(C4)C2)C3)c(=O)c2cc(-c3ccc(O)cc3)ccc21`, for which the Activity result in data set [10] was “inactive”. In addition, the Ki in data set [1] is more than 10 µM; in [3] it was 0.0042 µM. Besides, in [2], the Selectivity Index is more than 2380. Also, in data set [5], the Activity entry was “Active”.
As to `C#CCn1cc(C(=O)NC23CC4CC(CC(C4)C2)C3)c(=O)c2cc(Br)ccc21`, the Ki in [1] was 3.21 µM; in data set [3] it was 0.0498 µM. Besides, in [2], the Selectivity Index stood at 64.
In the case of `CCCCCn1cc(C(=O)NC23CC4CC(CC(C4)C2)C3)c(=O)c2cc(S(=O)(=O)c3ccccc3)ccc21`, the inhibition constant Ki in data set [1] is more than 10 µM; in [3] it was 0.0659 µM. Besides, in data set [2], the Selectivity Index is more than 152.
For the molecule `CCCCCn1cc(C(=O)NC23CC4CC(CC(C4)C2)C3)c(=O)c2cc(-c3ccc4cc(OC)ccc4c3)ccc21`, the Ki in [1] is 0.36 µM; in [3], 0.0526 µM. In addition, in data set [2], the Selectivity Index amounted to 7.
In the case of `C=CCCn1cc(C(=O)NC23CC4CC(CC(C4)C2)C3)c(=O)c2cc(-c3ccco3)ccc21`, the Ki in [1] is more than 10 µM; in [3], 0.0044 µM. Moreover, the Selectivity Index in [2] was more than 2270.
For `CCCCCn1cc(C(=O)NC23CC4CC(CC(C4)C2)C3)c(=O)c2cc(-c3cccs3)ccc21` the same measures were more than 10 µM, 0.0023 µM and more than 4350.
On to `CCCCCn1cc(C(=O)NC23CC4CC(CC(C4)C2)C3)c(=O)c2cc(-c3cc(C)c(OC)c(C)c3)ccc21`, for which the inhibition constant Ki came out at 0.51 µM in data set [1] and 0.0215 µM in [3]. Besides, the Selectivity Index in [2] was found to be 24.
In the case of `CCCCCn1cc(C(=O)NC23CC4CC(CC(C4)C2)C3)c(=O)c2cc(Cc3ccc(Cl)cc3Cl)ccc21`, the values for the Ki in data set [1] and in data set [3] were more than 10 µM and 3.88 µM, respectively. Further, the Selectivity Index in data set [2] was more than 3.
In the case of `CCCCCn1cc(C(=O)NC23CC4CC(CC(C4)C2)C3)c(=O)c2cc(-n3cccc3)ccc21`, the Ki in data set [1] stood at 0.0297 µM; in data set [3] it was 0.0007 µM. The Selectivity Index in data set [2] is 42.
For the molecule `CCCCCn1cc(C(=O)N[C@H]2C(C)(C)[C@H]3CC[C@]2(C)C3)c(=O)c2cc(-c3ccco3)ccc21`, the Ki in data set [1] was found to be 0.48 µM; in data set [3], 0.0024 µM. Also, the Selectivity Index in [2] was determined as 200.
With `CCCCCn1cc(C(=O)NC23CC4CC(CC(C4)C2)C3)c(=O)c2cc(-c3ccc(-c4ccccc4)cc3)ccc21`, the Ki is more than 10 µM in [1] and 0.181 µM in [3]. Also, in [2], the Selectivity Index was more than 55.

For orientation: Ki means the equilibrium dissociation constant of an inhibitor or competing ligand from its target. For orientation: Emax means the maximal effect, on the per cent scale that the assay sets.
